About 2,000 (0.61%) of roughly 330,000 compounds were called active.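 Rule for the calls: active = inhibition above that plate's mean sample inhibition plus 3 SD (cut at about 26% in these data); inactive = the rest.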 Many of the other results were omitted from the sample, so actives are more common in it than they were.
experiment: ATP-evoked calcium signal inhibitors, parental CHO, primary screen, counter-screen for OX1R antagonist project, cell-based, fluorescence, Fluo-8 calcium dye (AID 463079); conditions: parental CHO-K1, ATP-induced calcium, Fluo-8 fluorescence; at 5.6 µM; stronger effect = higher value;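 note: 0% = ATP-challenged DMSO wells and 100% = DMSO wells without ATP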
In short: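 Test system: untransfected parental CHO cell line. Compound: one dose, 5.6 µM nominal. Detection: intracellular calcium via Fluo-8 no-wash fluorescent dye. Measure: % inhibition. Benchmarks: ATP-challenged DMSO wells low, unchallenged DMSO wells high.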

Row | Structure (SMILES) | inhibition
1 | O=C(O)CC1S/C(=N\N=C/c2ccccc2O)N(c2ccc(O)cc2)C1=O (stereo unspecified) | -10.7% (inactive)
2 | N#C/C(=C\c1ccccc1)c1n[nH]c(Cn2cncn2)n1 | -15.2% (inactive)
3 | COc1cccc(CC(=O)Nc2nc(-c3ccc(OC)c(OC)c3)cs2)c1 | 50.6% (active)
4 | CCn1nccc1C(=O)Nc1ccc(S(=O)(=O)NC23CC4CC(CC(C4)C2)C3)cc1 | 61% (active)
5 | Cc1ccc(S(=O)(=O)N2CCN(c3ncnc4ccccc34)CC2)cc1 | 0.84% (inactive)
6 | O=C(Nc1ccc(C2CC2(Cl)Cl)cc1)c1cccc([N+](=O)[O-])c1 (stereo unspecified) | 46.7% (active)
7 | COCC(=O)Nc1cc(C(=O)OC)cc(C(=O)OC)c1 | -1.27% (inactive)
8 | Cc1cccn2c(=O)c(/C=C(\C#N)C(N)=O)c(N3CCCCCC3)nc12 | -34.3% (inactive)
9 | NS(=O)(=O)c1ccc(CCNC(=O)c2ccc(Cl)cc2[N+](=O)[O-])cc1 | -1.67% (inactive)
10 | COc1cc2c(cc1OC)C(C(=O)NCc1ccco1)C1c3ccccc3CCN1C2=O (stereo unspecified) | -23.7% (inactive)
11 | O=S(=O)(NC1CC2CCC1C2)c1ccc(Cl)cc1 (stereo unspecified) | -7.07% (inactive)
12 | CCC1(c2ccccc2)NC(=O)N(CC(=O)Nc2ccccc2C(=O)NC2CCCC2)C1=O (stereo unspecified) | -8.29% (inactive)
13 | CC(C)(C)OC(=O)NCCCCCNC(=O)c1nc[nH]c1C(=O)NCc1ccccc1 | -30.4% (inactive)
14 | CS(=O)(=O)N(CC(=O)Nc1ccc(Cl)c(Cl)c1)C1CCCCC1 | -5.86% (inactive)
15 | COc1cccc(CNC(C)C(=O)Nc2ccc(S(=O)(=O)N3CCCC3)cc2)c1 (stereo unspecified) | -9.95% (inactive)
16 | COCCCNc1nc2c(-c3cccc(C)c3)nnn2c2ccc(Cl)cc12 | -27.9% (inactive)
17 | COC(=O)[C@@H]1C[C@@]2(O)[C@H](O)[C@H](O)[C@H](O)C[C@H]2N1Cc1ccc(C)s1 | 2.13% (inactive)
18 | CCOC(=O)C1CCCN(C(=O)c2cccc(S(=O)(=O)N3CCOCC3)c2)C1 (stereo unspecified) | -2.51% (inactive)
19 | CCOC(=O)c1c(C)[nH]c(C(=O)OCC(=O)c2ccc(OC)cc2OC)c1C | -26.3% (inactive)
20 | Cc1nn(C)cc1N1C(=O)c2cccc3c(N)ccc(c23)C1=O | 36.8% (active)
21 | O=C(NCC(=O)N1CCCC(C(F)(F)F)C1)c1ccccc1F (stereo unspecified) | -5.99% (inactive)
22 | Cn1nccc1C(=O)NC1CCCc2c1cnn2-c1ccccc1F (stereo unspecified) | 48.7% (active)
23 | CCC(=O)Nc1ccc(C(=O)CSc2nnc(CNc3ccc(Cl)cc3)o2)cc1OC | 39.8% (active)

Row | Structure (SMILES) | inhibition
24 | O=C(COC(=O)c1ncc(Cl)c(Cl)c1Cl)NCc1cccs1 | -15.5% (inactive)
25 | CCn1nccc1C(=O)Nc1ccc(Cl)c(Cl)c1 | -8.3% (inactive)
26 | CCCCN1C(=O)C(=O)N(CC(=O)Nc2cccc(C(C)=O)c2)C1=O | -9.38% (inactive)
27 | CCSc1nc(=S)n(CC)c(C)c1C(C)=O | -1.19% (inactive)
28 | Cc1ccc(S(=O)(=O)N(Cc2cc3ccccc3[nH]c2=O)CC2CCCO2)cc1 (stereo unspecified) | -27.8% (inactive)
29 | C=CCOc1cccc(C2C(C(=O)c3ccc(C)o3)=C(O)C(=O)N2CCCn2ccnc2)c1 (stereo unspecified) | 4.82% (inactive)
30 | COc1cc(/C=C2/SC(=S)N(Cc3ccccc3)C2=O)cc(OC)c1O | 27.6% (inactive)
31 | COc1cc(C(=O)NCCOC(=O)c2cccc(N(C)C)c2)cc(OC)c1OC | -13.3% (inactive)
32 | CCCCn1c(SCc2ncc(-c3ccccc3)o2)nc2cc(S(N)(=O)=O)ccc21 | 36.6% (active)
33 | Oc1cc(O)c2c(c1)OC(c1ccc(O)c(O)c1)C(O)C2 (stereo unspecified) | -0.43% (inactive)
34 | COc1ccc(C(=O)COC(=O)c2c(C)noc2C)cc1Cl | -10.6% (inactive)
35 | COc1ccccc1NC(=O)/C=C/C(N)=O | -0.46% (inactive)
36 | NNC(=O)CNC(c1ccccc1)c1cc(Cl)ccc1NC(=O)c1ccccc1 (stereo unspecified) | -31.4% (inactive)
37 | Cc1c(Cl)cccc1NC(=S)N(Cc1ccccc1)Cc1cccnc1 | -0.95% (inactive)
38 | CC1(C)C2CC[C@]3(C)C(CC=C4[C@@H]5C[C@@](C)(CO)CC[C@]5(C(=O)O)CC[C@]43C)[C@@]2(C)CC[C@@H]1O (stereo partly specified) | -1.46% (inactive)
39 | CC(C)CC(=O)N=C1SC2CS(=O)(=O)CC2N1CCc1ccccc1 (stereo unspecified) | -2.34% (inactive)
40 | COc1cc(OC)c(-n2c(C)cc(C=O)c2C)cc1Cl | -12.5% (inactive)
41 | O=C(CNC(=O)c1ccc(Br)o1)NCC1CCCO1 (stereo unspecified) | 4.99% (inactive)
42 | CN1CCN(C(=O)N2c3ccccc3CCc3ccccc32)CC1 | -14.7% (inactive)
43 | CCN(CC)C(=O)c1sc(NC(=O)c2ccco2)c(C#N)c1C | -6.79% (inactive)
44 | C=CCOC(=O)C1=C[C@H](c2ccc(Br)cc2)C[C@H](OCCCCO)O1 | -16.9% (inactive)
45 | O=C(NCCc1ccc(C(F)(F)F)cc1)c1ccc2c(c1)OCO2 | 40.1% (active)
46 | Cc1ccc2cc(CCNC(=O)c3ccc4c(c3)OCO4)c(=O)[nH]c2c1 | -18% (inactive)

Row | Structure (SMILES) | inhibition
47 | CC(C)(C)c1ccc(CCC2OCC(CN3CCOCC3)O2)cc1 (stereo unspecified) | -9.27% (inactive)
48 | CSCCC(C(=O)NC1=NCCS1)N1C(=O)c2ccccc2C1=O (stereo unspecified) | 1.01% (inactive)
49 | CC(C)Cc1cc(C(=O)NCCc2ccccc2)no1 | -2.04% (inactive)
50 | Fc1ccc2[nH]c3c(N4CCSCC4)ncnc3c2c1 | 58.3% (active)
51 | CC[C@]12c3[nH]c4ccc(Cl)cc4c3CCN1C(=O)[C@@H](CC(=O)NCCN1CCOCC1)C[C@@H]2C(=O)N1CCN(C(=O)C2CC2)CC1 | -12.4% (inactive)
52 | CCOC(=O)C1=CN(Cc2ccc(Br)cc2)S(=O)(=O)N(C)C1C (stereo unspecified) | -13.1% (inactive)
53 | CNC(=O)NC(=O)CSc1nnc(-c2ccc(F)cc2)n1CC1CCCO1 (stereo unspecified) | -7.71% (inactive)
54 | C=CCC1(CC=C)CCCN1C(=O)c1cc(COc2ccc(-n3cncn3)cc2)on1 | 66.2% (active)
55 | CC[C@]12c3[nH]c4cc(CCC(=O)N(C)C)ccc4c3CCN1C(=O)[C@@H](CC(=O)NCc1ccco1)C[C@@H]2C(=O)N1CCN(C(=O)c2ccco2)CC1 | -6.08% (inactive)
56 | COc1cc(CC(=O)Nc2nc(-c3ccc(F)c(F)c3)cs2)cc(OC)c1OC | 50.5% (active)
57 | CSC1=NC2(C)CCCCC2C12C=CC(=O)C=C2 (stereo unspecified) | -8.36% (inactive)
58 | CN1C(=O)c2cccc3c(N)ccc(c23)C1=O | 49.2% (active)
59 | Cc1cc(C(F)F)n2nc(C(=O)Nc3ccc(S(=O)(=O)NC45CC6CC(CC(C6)C4)C5)cc3)nc2n1 | -7.46% (inactive)
60 | C/C(=N/OC(=O)c1cccc(C(F)(F)F)c1)c1cnccn1 | -5.36% (inactive)
61 | COc1cc(SC#N)ccc1N=Cc1c(C)[nH]n(-c2ccc(C)cc2)c1=O | 96.8% (active)
62 | Cc1cc(C(=O)NC2CCCc3c2cnn3-c2cccc(C)c2C)c(C)o1 (stereo unspecified) | 2.39% (inactive)
63 | CC(c1ccccn1)N(C)C(=O)c1ccc2nc(Cc3cccc(Cl)c3)oc2c1 (stereo unspecified) | -18.4% (inactive)
64 | Cc1ccc([C@@H]2CC=C(C(=O)O)[C@H](c3cccc(Cl)c3)N2S(=O)(=O)c2ccc(C)cc2)cc1 | -14.4% (inactive)
65 | Cc1ccc(Cl)c(NC(=O)CN(C)CC(=O)Nc2ccc(F)c(F)c2F)c1Cl | -2.12% (inactive)
66 | COc1ccc(NS(=O)(=O)c2ccc(NC(=O)c3ccc(N(C)S(C)(=O)=O)cc3)cc2)cc1 | 31.2% (active)
67 | O=C(CNC(=O)C(c1ccccc1)c1ccccc1)N/N=C\c1ccc2c(c1)OCO2 | 2.64% (inactive)
68 | CC(C)CNC(=O)C(=O)Nc1ccc(N(C)C)cc1 | -6.25% (inactive)
69 | CCCCSc1nnc2c(n1)OC=Nc1ccccc1-2 | -1.35% (inactive)

Row | Structure (SMILES) | inhibition
70 | CCOc1ccc(C(=O)Nc2cccc(-c3ccc4nncn4n3)c2)cc1 | -7.65% (inactive)
71 | COc1cc(OC)cc(C(=O)Nc2ccc(S(=O)(=O)Nc3cc(C)on3)cc2)c1 | -3.8% (inactive)
72 | COc1ccc(-n2c(C)cc(C(=O)CSc3nnc(-c4cccs4)o3)c2C)cc1 | 40.8% (active)
73 | COc1cc(C(=O)NCc2nnc(SCC(=O)c3ccc(Cl)cc3)o2)cc(OC)c1OC | -35.5% (inactive)
74 | CCC(=C/c1sc2ccc3ccccc3c2[n+]1C)/C=C1\Sc2ccc3ccccc3c2N1C | 79.9% (active)
75 | COc1cc(CC(=O)NCc2cccs2)cc(OC)c1OC | -12.1% (inactive)
76 | CN(C)/C=C(/C(=O)c1ccc(Cl)c(Cl)c1)c1nnnn1-c1ccccc1 | 4.24% (inactive)
77 | COc1ccc(N2CCC(CNC(=S)Nc3c(C)cccc3C)C2)cc1 (stereo unspecified) | -5.49% (inactive)
78 | COc1ccc(C(=O)NC2CCCc3c2cnn3-c2cccc(C)c2C)c(OC)n1 (stereo unspecified) | 40.4% (active)
79 | Cc1cc(N=Nc2ccc3ccccc3c2)ccc1O | 14.3% (inactive)
80 | C=CCOc1cccc(C2C(C(=O)c3ccc(C)o3)=C(O)C(=O)N2c2nnc(C)s2)c1 (stereo unspecified) | 35.4% (active)
81 | Cc1ccc(S(=O)(=O)NCc2csc(C)n2)c(C)c1 | -13.8% (inactive)
82 | COc1ccc(NS(=O)(=O)c2ccc(C(=O)Nc3c(C)n(C)n(-c4ccccc4)c3=O)cc2)cc1 | -3.65% (inactive)
83 | COc1cccc(CSc2nc3nc(C)cc(C)n3n2)c1 | 9.68% (inactive)
84 | Cc1ccc2cccc(O)c2[n+]1[O-] | -4.21% (inactive)
85 | O=C(CSc1nc(-c2ccccc2)cs1)Nc1cccc([N+](=O)[O-])c1 | -15.2% (inactive)
86 | CC(C)Sc1nnc([C@H](Cc2ccccc2)NC(=O)OC(C)(C)C)o1 | -15.8% (inactive)
87 | O=C(NC(Cc1ccccc1)C(=O)N1CCCC(C(F)(F)F)C1)c1ccccc1 (stereo unspecified) | -16.7% (inactive)
88 | Cc1nnc(SCC(=O)N2c3ccccc3C(C)(c3ccc(Cl)cc3)CC2(C)C)s1 (stereo unspecified) | -18.2% (inactive)
89 | COc1ccc(OC)c(C(C)NC(=S)Nc2ccc(S(=O)(=O)Nc3ncccn3)cc2)c1 (stereo unspecified) | 3.7% (inactive)
90 | COc1ccccc1CNS(=O)(=O)c1c(C)[nH]c(C)c1C(=O)N1CCCCC1 | -7.23% (inactive)
91 | COCCCNC(=O)c1ccc(CNS(=O)(=O)c2ccc(NC(C)=O)cc2)cc1 | -6.87% (inactive)

Reference: PubChem BioAssay AID463079 (The Scripps Research Institute Molecular Screening Center, 2010)
